{"source": "ChEMBL document CHEMBL1275401", "about": "“2'-Deoxy-2'-spirocyclopropylcytidine revisited: a new and selective inhibitor of the hepatitis C virus NS5B polymerase” (J Med Chem, 2010)", "key": {"[1]": {"experiment": "Cytotoxicity against human MT4 cells expressing LTR-Luc after 3 days by luciferase assay", "format": "cell-based", "procedure,_shortened": "(§1)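 Huh7 cells stably carrying luciferase under the CMV constitutive promoter, or MT4 cells with luciferase under the HIV LTR promoter, were cultured with or without compound dilutions for 3 days at 37 °C in humidified 5% CO₂. Luciferase activity served as the measure of proliferation, giving the CC₅₀ as 50% inhibition of growth. Values are averages of at least four repeats.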"}, "[2]": {"experiment": "Cmax in Sprague-Dawley rat at 60 mg/kg, po", "format": "ADME, organism-based", "set-up": "dose 60 mg/kg, route oral", "settings": "in vivo", "procedure,_shortened": "(§2)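 Male Sprague-Dawley rats, three per dose, received a single oral solution in 20% hydroxypropyl-β-cyclodextrin. EDTA blood was collected at 0.5, 1, 2, 4, 7 and 24 h, kept on ice protected from light, and spun at 4 °C within 1 h; plasma was stored at −20 °C. Parent nucleoside was quantified by LC-MS after acetonitrile precipitation (standard curve 5-2000 ng/mL). Noncompartmental analysis.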"}, "[3]": {"experiment": "Tmax in Sprague-Dawley rat at 10 mg/kg, po", "format": "ADME, organism-based", "set-up": "dose 10 mg/kg, route oral", "settings": "in vivo", "procedure,_shortened": "as §2"}, "[4]": {"experiment": "AUC (0 to 7 hrs) in Sprague-Dawley rat at 10 mg/kg, po", "format": "ADME, organism-based", "set-up": "time < 7 hr, dose 10 mg/kg, route oral", "settings": "plasma", "procedure,_shortened": "as §2"}, "[5]": {"experiment": "Tmax in Sprague-Dawley rat at 60 mg/kg, po", "format": "ADME, organism-based", "set-up": "dose 60 mg/kg, route oral", "settings": "in vivo", "procedure,_shortened": "as §2"}, "[6]": {"experiment": "Cmax in Sprague-Dawley rat at 10 mg/kg, po", "format": "ADME, organism-based", "set-up": "dose 10 mg/kg, route oral", "settings": "in vivo", "procedure,_shortened": "as §2"}, "[7]": {"experiment": "Cytotoxicity against human HuH7 cells expressing CMV-Luc after 3 days by luciferase assay", "format": "cell-based, Huh-7", "procedure,_shortened": "as §1"}, "[8]": {"experiment": "AUC (0 to 7 hrs) in Sprague-Dawley rat at 60 mg/kg, po", "format": "ADME, organism-based", "set-up": "time < 7 hr, dose 60 mg/kg, route oral", "settings": "plasma", "procedure,_shortened": "as §2"}, "Hepatitis C virus": {"test_system": "Hepatitis C virus", "experiment": "Antiviral activity against Hepatitis C virus subtype 1b with adaptive mutations of E1202G, T1280I, K1846T […] infected in human HuH7 cells assessed as inhibition of viral replication after 3 days by luciferase assay", "format": "functional, organism-based, Hepacivirus hominis", "settings": "genotype 1b, Huh-7, 72 h", "procedure,_shortened": "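Huh7-Rep cells carrying the genotype 1b subgenomic luciferase reporter replicon (clone ET; adaptive mutations E1202G, T1280I, K1846T). 2500 cells per well were exposed to a nine-point 1/4 serial dilution of compound. Replication was read out as luciferase activity, and EC50 was derived from it. Values are averages of at least four repeats.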"}, "[9]": {"experiment": "Tmax in Sprague-Dawley rat at 15 mg/kg, po", "format": "ADME, organism-based", "set-up": "dose 15 mg/kg, route oral", "settings": "in vivo", "procedure,_shortened": "as §2"}, "[10]": {"experiment": "Cmax in Sprague-Dawley rat at 90 mg/kg, po", "format": "ADME, organism-based", "set-up": "dose 90 mg/kg, route oral", "settings": "in vivo", "procedure,_shortened": "as §2"}, "[11]": {"experiment": "Tmax in Beagle dog at 75 mg/kg, po", "format": "ADME, organism-based, Canis lupus familiaris", "set-up": "dose 75 mg/kg, route oral", "settings": "in vivo", "procedure,_shortened": "(§3)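 Single oral dose given as a solution in 20% hydroxypropyl-β-cyclodextrin to Beagle dogs, three per dose. Blood was taken on EDTA at 0.5, 1, 2, 4, 6, 8, 24 and 48 h, kept on ice away from light, and centrifuged at 4 °C within 1 h; plasma was stored at −20 °C. Analyte was protein-precipitated with acetonitrile and measured by LC-MS (LOQ ≥5.00 ng/mL). Noncompartmental parameters.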"}, "[12]": {"experiment": "Cmax in Beagle dog at 15 mg/kg, po", "format": "ADME, organism-based, Canis lupus familiaris", "set-up": "dose 15 mg/kg, route oral", "settings": "in vivo", "procedure,_shortened": "as §3"}, "[13]": {"experiment": "Tmax in Sprague-Dawley rat at 90 mg/kg, po", "format": "ADME, organism-based", "set-up": "dose 90 mg/kg, route oral", "settings": "in vivo", "procedure,_shortened": "as §2"}, "[14]": {"experiment": "Tmax in Beagle dog at 15 mg/kg, po", "format": "ADME, organism-based, Canis lupus familiaris", "set-up": "dose 15 mg/kg, route oral", "settings": "in vivo", "procedure,_shortened": "as §3"}, "[15]": {"experiment": "Cmax in Beagle dog at 75 mg/kg, po", "format": "ADME, organism-based, Canis lupus familiaris", "set-up": "dose 75 mg/kg, route oral", "settings": "in vivo", "procedure,_shortened": "as §3"}, "[16]": {"experiment": "AUC (0 to 24 hrs) in Beagle dog at 75 mg/kg, po", "format": "ADME, organism-based, Canis lupus familiaris", "set-up": "time < 24 hr, dose 75 mg/kg, route oral", "settings": "plasma", "procedure,_shortened": "as §3"}, "[17]": {"experiment": "Cmax in Sprague-Dawley rat at 15 mg/kg, po", "format": "ADME, organism-based", "set-up": "dose 15 mg/kg, route oral", "settings": "in vivo", "procedure,_shortened": "as §2"}, "[18]": {"experiment": "AUC (0 to 7 hrs) in Sprague-Dawley rat at 15 mg/kg, po", "format": "ADME, organism-based", "set-up": "time < 7 hr, dose 15 mg/kg, route oral", "settings": "plasma", "procedure,_shortened": "as §2"}, "[19]": {"experiment": "AUC (0 to 24 hrs) in Beagle dog at 15 mg/kg, po", "format": "ADME, organism-based, Canis lupus familiaris", "set-up": "time < 24 hr, dose 15 mg/kg, route oral", "settings": "plasma", "procedure,_shortened": "as §3"}, "[20]": {"experiment": "AUC (0 to 24 hrs) in Sprague-Dawley rat at 90 mg/kg, po", "format": "ADME, organism-based", "set-up": "time < 24 hr, dose 90 mg/kg, route oral", "settings": "plasma", "procedure,_shortened": "as §2"}}, "data": [{"smiles": "Nc1ccn([C@@H]2O[C@H](CO)[C@@H](O)C23CC3)c(=O)n1", "values": [{"measurement": "CC50 at 72 h", "setting": "[1]", "value": "> 98.4", "unit": "µM"}, {"measurement": "Cmax", "setting": "[2]", "value": 527, "unit": "ng/mL"}, {"measurement": "Tmax", "setting": "[3]", "value": 1, "unit": "h"}, {"measurement": "AUC(0-t) at 7 h", "setting": "[4]", "value": 248, "unit": "ng·h/mL"}, {"measurement": "Tmax", "setting": "[5]", "value": 1.3, "unit": "h"}, {"measurement": "Cmax", "setting": "[6]", "value": 85, "unit": "ng/mL"}, {"measurement": "CC50 at 72 h", "setting": "[7]", "value": "> 98.4", "unit": "µM"}, {"measurement": "AUC(0-t) at 7 h", "setting": "[8]", "value": 1640, "unit": "ng·h/mL"}, {"measurement": "EC50", "setting": "Hepatitis C virus", "value": 7.3, "unit": "µM"}]}, {"smiles": "C[C@@]1(O)[C@H](O)[C@@H](CO)O[C@H]1n1ccc(N)nc1=O", "values": [{"measurement": "CC50 at 72 h", "setting": "[1]", "value": "> 98.4", "unit": "µM"}, {"measurement": "CC50 at 72 h", "setting": "[7]", "value": "> 98.4", "unit": "µM"}, {"measurement": "EC50", "setting": "Hepatitis C virus", "value": 4.6, "unit": "µM"}]}, {"smiles": "[N-]=[N+]=N[C@]1(CO)O[C@@H](n2ccc(N)nc2=O)[C@H](O)[C@@H]1O", "note": "[4'-AZIDOCYTIDINE]", "values": [{"measurement": "CC50 at 72 h", "setting": "[1]", "value": "> 98.4", "unit": "µM"}, {"measurement": "CC50 at 72 h", "setting": "[7]", "value": "> 98.4", "unit": "µM"}, {"measurement": "EC50", "setting": "Hepatitis C virus", "value": 4.3, "unit": "µM"}]}, {"smiles": "CC(C)C(=O)OC[C@H]1O[C@@H](n2ccc(N)nc2=O)C2(CC2)[C@@H]1OC(=O)C(C)C", "values": [{"measurement": "Tmax", "setting": "[9]", "value": 0.8, "unit": "h"}, {"measurement": "CC50 at 72 h", "setting": "[1]", "value": "> 98.4", "unit": "µM"}, {"measurement": "Cmax", "setting": "[10]", "value": 11400, "unit": "ng/mL"}, {"measurement": "Tmax", "setting": "[11]", "value": 1.3, "unit": "h"}, {"measurement": "Cmax", "setting": "[12]", "value": 6300, "unit": "ng/mL"}, {"measurement": "Tmax", "setting": "[13]", "value": 0.7, "unit": "h"}, {"measurement": "Tmax", "setting": "[14]", "value": 1.5, "unit": "h"}, {"measurement": "Cmax", "setting": "[15]", "value": 42800, "unit": "ng/mL"}, {"measurement": "AUC(0-t) at 24 h", "setting": "[16]", "value": 204000, "unit": "ng·h/mL"}, {"measurement": "Cmax", "setting": "[17]", "value": 2390, "unit": "ng/mL"}, {"measurement": "AUC(0-t) at 7 h", "setting": "[18]", "value": 7220, "unit": "ng·h/mL"}, {"measurement": "CC50 at 72 h", "setting": "[7]", "value": "> 98.4", "unit": "µM"}, {"measurement": "AUC(0-t) at 24 h", "setting": "[19]", "value": 37000, "unit": "ng·h/mL"}, {"measurement": "AUC(0-t) at 24 h", "setting": "[20]", "value": 40000, "unit": "ng·h/mL"}, {"measurement": "EC50", "setting": "Hepatitis C virus", "value": 20.3, "unit": "µM"}]}, {"smiles": "C[C@@]1(F)[C@H](O)[C@@H](CO)O[C@H]1n1ccc(N)nc1=O", "values": [{"measurement": "CC50 at 72 h", "setting": "[1]", "value": "> 98.4", "unit": "µM"}, {"measurement": "CC50 at 72 h", "setting": "[7]", "value": "> 98.4", "unit": "µM"}, {"measurement": "EC50", "setting": "Hepatitis C virus", "value": 1.9, "unit": "µM"}]}, {"smiles": "CC(C)C(=O)O[C@@H]1[C@@H](CO)O[C@@H](n2ccc(N)nc2=O)C12CC2", "values": [{"measurement": "CC50 at 72 h", "setting": "[1]", "value": "> 98.4", "unit": "µM"}, {"measurement": "Tmax", "setting": "[3]", "value": 0.7, "unit": "h"}, {"measurement": "AUC(0-t) at 7 h", "setting": "[4]", "value": 2620, "unit": "ng·h/mL"}, {"measurement": "Cmax", "setting": "[6]", "value": 184, "unit": "ng/mL"}, {"measurement": "CC50 at 72 h", "setting": "[7]", "value": "> 98.4", "unit": "µM"}, {"measurement": "EC50", "setting": "Hepatitis C virus", "value": 42.8, "unit": "µM"}]}]}
